Laboratory results: ChEMBL document CHEMBL5390247, “Aryl azoles based scaffolds for disrupting tumor microenvironment” (Bioorg Med Chem, 2023)
Calls of active or inactive are those of the source. No cut-off for these calls is given here.

Experiments:
[1] = Toxicity against interferon gamma-stimulated human THP-1 monocyte cells co-cultured with human HT-29 cells assessed as reduction in cell viability at 100 uM incubated for 48 hrs by flow cytometry analysis; type: cell-based; conditions: thp-1, 48 h
Method in brief: (§1)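 HT-29 cells at 10^5/well seeded and grown 24 h. Medium then replaced with medium containing IFN-γ (10 ng/ml), 5 × 10^5 THP-1 cells/well and compound at 100 µM; DMSO used as control. After 48 h, THP-1 cells collected from supernatant and cancer cells by trypsinisation. Both fixed in 4% paraformaldehyde and counted by flow cytometry relative to control.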

HT-29 [2] = experiment: Antiproliferative activity against human HT-29 cells assessed as reduction in IL-6 secretion at 100 uM incubated for 48 hrs by ELISA assay; type: functional, cell-based
Method in brief: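 HT-29 monocultures at 10^5 cells/well treated 48 h with compound at 100 µM in 500 µL growth medium. Media collected and secreted IL-6 measured with a human IL-6 ELISA kit.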

HT-29 [3] = experiment: Antiproliferative activity against human HT-29 cells assessed as reduction in cell viability incubated for 48 hrs by MTT assay; type: functional, cell-based; conditions: HT-29, 48 h
Method in brief: (§2)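 MTT dye-reduction assay. Cells at 5 × 10^3/well in DMEM with 10% FBS, treated with serial dilutions of compound (DMSO stocks) for 2 days at 37 °C, 5% CO2. MTT added for a further 3 h, formazan dissolved in DMSO, absorbance read at 550 nm. Viability expressed as % of untreated cells; IC50 determined graphically from three independent experiments.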

A549 = experiment: Antiproliferative activity against human A549 cells assessed as reduction in cell viability incubated for 48 hrs by MTT assay; type: functional, cell-based; conditions: A549, 48 h; method in brief: as §2
MCF7 = experiment: Antiproliferative activity against human MCF7 cells assessed as reduction in cell viability incubated for 48 hrs by MTT assay; type: functional, cell-based; conditions: MCF7, 48 h; method in brief: as §2
[4] = Cytotoxicity against HEK293 cells assessed as reduction in cell viability incubated for 48 hrs by MTT assay; type: toxicity, cell-based; conditions: human; method in brief: as §2
HT-29 [5] = experiment: Antiproliferative activity against human HT-29 cells assessed as relative PD-L1 protein expression in membrane at 100 uM incubated for 48 hrs by flow cytometry analysis relative to control; type: functional
HT-29 [6] = experiment: Antiproliferative activity against human HT-29 cells assessed as relative PD-L1 protein expression in whole cell at 100 uM incubated for 48 hrs by flow cytometry analysis relative to control; type: functional
HT-29 [7] = experiment: Antiproliferative activity against human HT-29 cells assessed as relative c-Myc protein expression at 100 uM incubated for 48 hrs by flow cytometry analysis relative to control; type: functional
HT-29 [8] = experiment: Antiproliferative activity against human HT-29 cells assessed as relative VEGFR-2 protein expression in membrane at 100 uM incubated for 48 hrs by flow cytometry analysis relative to control; type: functional
HT-29 [9] = experiment: Antiproliferative activity against human HT-29 cells assessed as relative VEGFR-2 protein expression in whole cell at 100 uM incubated for 48 hrs by flow cytometry analysis relative to control; type: functional
HT-29 [10] = experiment: Immunomodulatory activity in human HT-29 cells co-cultured with interferon gamma-stimulated THP-1 cells assessed as cell viability at 100 uM incubated for 48 hrs by flow cytometry analysis relative to control; type: functional; conditions: read-out: Activity; method in brief: as §1
HT-29 [11] = experiment: Immunomodulatory activity in human HT-29 cells co-cultured with interferon gamma-stimulated THP-1 cells assessed as inhibition of cell growth at 100 uM incubated for 48 hrs by flow cytometry analysis relative to control; type: functional; method in brief: as §1
HT-29 [12] = experiment: Immunomodulatory activity in human HT-29 cells co-cultured with interferon gamma-stimulated THP-1 cells assessed as relative CD-47 protein expression in membrane at 100 uM incubated for 48 hrs by flow cytometry analysis relative to control; type: functional
HT-29 [13] = experiment: Immunomodulatory activity in human HT-29 cells co-cultured with interferon gamma-stimulated THP-1 cells assessed as relative PD-L1 protein expression in membrane at 100 uM incubated for 48 hrs by flow cytometry analysis relative to control; type: functional
HT-29 [14] = experiment: Immunomodulatory activity in human HT-29 cells co-cultured with interferon gamma-stimulated THP-1 cells assessed as IL-6 level at 100 uM incubated for 48 hrs by ELISA analysis (reference value: 192 +/- 16 pg/ml); type: functional
Method in brief: (§3)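 HT-29 cells co-cultured with IFN-γ (10 ng/ml)-stimulated THP-1 cells and treated 48 h with compound at 100 µM. Culture media collected and IL-6 measured by human IL-6 ELISA, in pg/mL and as % of control. Mean of three experiments.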

HT-29 [15] = experiment: Immunomodulatory activity in human HT-29 cells co-cultured with interferon gamma-stimulated THP-1 cells assessed as relative IL-6 level at 100 uM incubated for 48 hrs by ELISA analysis relative to control; type: functional; method in brief: as §3
HMEC-1 [16] = experiment: Antiangiogenic activity in HMEC-1 cells assessed as inhibition of endothelial microtubes formation at 100 uM incubated for 24 hrs by matrigel based imaging analysis; type: functional, cell-based; conditions: Homo sapiens
Method in brief: (§4)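 HMEC-1 cells at 2 × 10^4 cells/well seeded on Matrigel (10 mg/mL, gelled 30 min at 37 °C) in EGM-2MV medium with SingleQuots, allowed to attach 30 min at 37 °C. Compounds then added in medium; after 24 h at 37 °C, microtube formation/destruction evaluated from pictures.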

HMEC-1 [17] = experiment: Antiangiogenic activity in HMEC-1 cells assessed as inhibition of endothelial microtubes formation at <75 uM incubated for 24 hrs by matrigel based imaging analysis; type: functional, cell-based; conditions: Homo sapiens; method in brief: as §4
HEK293 [18] = experiment: Anti-vasculogenic activity against HEK293 cells assessed as disruption of tube-like structures at 100 uM incubated for 24 hrs by Matrigel based imaging analysis; type: functional, cell-based; conditions: Homo sapiens
Method in brief: (§5)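 HEK-293 cells seeded at 5 × 10^4 cells/well on Matrigel (pre-incubated with medium 24 h at 37 °C), grown 24 h at 37 °C until tube-like structures form; compounds then added in medium and incubated a further 24 h at 37 °C. Disruption of preformed tube-like structures assessed by imaging.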

HEK293 [19] = experiment: Anti-vasculogenic activity against HEK293 cells assessed as disruption of tube-like structures at <75 uM incubated for 24 hrs by Matrigel based imaging analysis; type: functional, cell-based; conditions: Homo sapiens; method in brief: as §5
HT-29 [20] = experiment: Immunomodulatory activity in human HT-29 cells co-cultured with interferon gamma-stimulated THP-1 cells assessed as inhibition of CD-47 protein expression at 100 uM incubated for 48 hrs by flow cytometry analysis relative to control; type: functional
HT-29 [21] = experiment: Immunomodulatory activity in human HT-29 cells co-cultured with interferon gamma-stimulated THP-1 cells assessed as inhibition of PD-L1 protein expression in cell surface at 100 uM incubated for 48 hrs by flow cytometry analysis relative to control; type: functional
HT-29 [22] = experiment: Immunomodulatory activity in human HT-29 cells co-cultured with interferon gamma-stimulated THP-1 cells assessed as reduction in IL-6 level at 100 uM incubated for 48 hrs by ELISA analysis relative to control; type: functional; set-up: scale not given: the % may be the effect or the level left; method in brief: as §3
HT-29 [23] = experiment: Immunomodulatory activity in human HT-29 cells co-cultured with interferon gamma-stimulated THP-1 cells assessed as inhibition of IL-6 secretion at 100 uM incubated for 48 hrs by ELISA analysis relative to control; type: functional; method in brief: as §3

Row | SMILES | Activity [1] | Activity (HT-29 [2]) | Activity (HT-29 [5]) [%] | Activity (HT-29 [6]) [%] | Activity (HT-29 [7]) [%] | Activity (HT-29 [8]) [%] | Activity (HT-29 [9]) [%] | viability at 100 µM (HT-29 [10]) [%] | inhibition at 100 µM (HT-29 [11]) [%] | Activity (HT-29 [12]) [%] | Activity (HT-29 [13]) [%] | Activity (HT-29 [14]) [pg/mL] | Activity (HT-29 [15]) [%] | Activity (HMEC-1 [16]) | Activity (HMEC-1 [17]) | Activity (HEK293 [18]) | Activity (HEK293 [19]) | inhibition at 100 µM (HT-29 [20]) [%] | inhibition at 100 µM (HT-29 [21]) [%] | inhibition at 100 µM (HT-29 [23]) [%] | further results
1 | Nc1cccc(-c2nnn(Cc3ccc(Br)cc3)n2)c1 | Non-Toxic | inactive | 92 | >100 | 76 | >100 | >100 | 6 | > 90 | 60 | 70 | 5 | 3 | Active | inactive | Active | inactive | > 30 | 70 |  | IC50 (HT-29 [3]): > 100 µM; IC50 (A549): > 100 µM; IC50 (MCF7): 44 µM; IC50 at 48 h [4]: > 100 µM; Activity (HT-29 [22]): >95%
2 | Nc1cccc(-c2cn(Cc3ccccc3Cl)nn2)c1 | Non-Toxic | inactive |  |  |  |  |  | 51 |  | 91 | 116 | 12 | 6 |  |  |  |  |  |  | > 80 | 
3 | Nc1cccc(-c2nnn(Cc3ccccc3Br)n2)c1 | Non-Toxic |  | 64 | >100 | 90 | >100 | 92 | 23 | > 70 |  | 65 |  |  | Active | inactive | Active | inactive | > 30 | 70 |  | 
4 | Nc1cccc(-c2nnn(Cc3cccc(Br)c3)n2)c1 | Non-Toxic |  | 66 | >100 | 83 | >100 | >100 | 19 | > 70 |  | 64 |  |  | Active | inactive | Active | inactive | > 30 | 70 |  | 
5 | Nc1cccc(-c2cn(Cc3cccc(Cl)c3)nn2)c1 | Non-Toxic | inactive |  |  |  |  |  | 8 | > 90 | 96 | 122 | 38 | 20 |  |  |  |  |  |  | > 80 | 
